Here are results for four compounds from ChEMBL document CHEMBL1144101, “Secobatzellines A and B, two new enzyme inhibitors from a deep-water Caribbean sponge of the genus Batzella” (J Nat Prod, 1999).

The test system of one assay is P388. The experiment in a line: Cytotoxicity against mouse P388 cells. The assay is classed as functional, cell-based.
The target in another assay is T1, Caspase-3 (Homo sapiens, UniProt P42574).
T1 sequence (P42574 whole entry): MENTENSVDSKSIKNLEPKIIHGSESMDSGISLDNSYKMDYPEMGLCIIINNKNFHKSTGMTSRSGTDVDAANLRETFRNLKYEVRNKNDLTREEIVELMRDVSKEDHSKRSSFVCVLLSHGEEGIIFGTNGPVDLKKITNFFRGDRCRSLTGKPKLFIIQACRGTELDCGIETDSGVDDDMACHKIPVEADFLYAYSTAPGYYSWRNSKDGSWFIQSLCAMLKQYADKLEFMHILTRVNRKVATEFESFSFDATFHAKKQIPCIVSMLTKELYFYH
The experiment in a line: Inhibition of peptidase activity of CPP32.

Another assay concerns A549. The experiment in a line: Cytotoxicity against human A549 cells. The assay is classed as functional, cell-based.
A short description of assay [1]: Inhibition of bovine phosphatase activity of calcineurin by microtitre method. Also noted: species or system Bos taurus. In a few lines: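 Bovine calcineurin assayed together with bovine calmodulin, using p-nitrophenyl phosphate as the phosphatase substrate.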

Values after ≈ are worked out from the molar mass of the structure shown.

The term IC50 denotes the concentration that gives 50% inhibition. On to `CC(=O)OCC(OC(C)=O)c1c[nH]c2c1C(=N)C(Cl)=C(N)C2=O` (configuration not stated) [SECOBATZELLINE A DIACETATE], for which the IC50 in the assay with P388 is 0.01 µg/mL; against Caspase-3 it was 2.35 µM; in the assay with A549, 0.12 µg/mL.
Regarding `N=C1C(Cl)=C(N)C(=O)c2[nH]cc(C(O)CO)c21` (configuration not stated) [SECOBATZELLINE A], the figures for the half-inhibitory concentration (IC50) (with P388; in assay [1]; in the assay on A549) were 0.06 µg/mL (≈ 0.235 µM), 0.55 µg/mL (≈ 2.15 µM) and 0.04 µg/mL (≈ 0.156 µM), respectively.
For the compound `CC(=O)OCC(OC(C)=O)c1c[nH]c2c1C(=O)C(Cl)=C(N)C2=O` (configuration not stated) [SECOBATZELLINE B DIACETATE], the half-inhibitory concentration (IC50) in the assay with P388 is 3.83 µg/mL; at Caspase-3, 25.8 µM; in the assay with A549 it was 4.68 µg/mL.
Turning to `NC1=C(Cl)C(=O)c2c(C(O)CO)c[nH]c2C1=O` (configuration not stated) [SECOBATZELLINE B], the 50% inhibitory concentration (IC50) came out at 1.22 µg/mL (≈ 4.75 µM) with P388, 2.21 µg/mL (≈ 8.61 µM) in assay [1] and 2.86 µg/mL (≈ 11.1 µM) with A549.
